Data published in ChEMBL document CHEMBL3124905, “Isothiocoumarin-3-carboxylic acid derivatives: synthesis, anticancer and antitrypanosomal activity evaluation” (Eur J Med Chem, 2014).
Activity calls are given as the source filed them. The calls are words filed in the database; no cut-off is given here.

Experiments:
Format in all cases: functional
UO-31 = assay: Growth inhibition of human UO31 cells after 48 hrs by SRB assay
In short: (§1)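 NCI ~60-cell-line five-dose screen. Cells were preincubated 24-48 h, then given compound at 10-fold dilutions from 10^-4 to 10^-8 M with 48 h continuous exposure. SRB protein stain was read by absorbance at time zero, in untreated control and with drug. GI50 was derived from [(Ti-Tz)/(C-Tz)]x100=50, TGI from Ti=Tz, and LC50 from [(Ti-Tz)/Tz]x100=-50.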

Malme-3M = assay: Growth inhibition of human MALME-3M cells after 48 hrs by SRB assay
In short: (§2)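 NCI five-dose assay against the ~60-cell-line panel (nine cancer types). Tenfold dilutions from 10−4 to 10−8 M were used with continuous 48-h exposure and SRB absorbance readout. Percent growth was computed from time-zero, control and treated absorbances. GI50 is the concentration giving 50% lower net protein increase than controls. Values not reached are reported as beyond the tested range.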

MOLT-4 = assay: Growth inhibition of human MOLT4 cells after 48 hrs by SRB assay; in short: as §2
NCI-H23 = assay: Growth inhibition of human NCI-H23 cells after 48 hrs by SRB assay; in short: as §2
NCI-H322M = assay: Growth inhibition of human NCI-H322M cells after 48 hrs by SRB assay; in short: as §2
UACC-62 = assay: Growth inhibition of human UACC62 cells after 48 hrs by SRB assay; in short: as §1
MDA-MB-231 = assay: Growth inhibition of human MDA-MB-231/ATCC cells after 48 hrs by SRB assay; in short: as §2
BT-549 = assay: Growth inhibition of human BT549 cells after 48 hrs by SRB assay; in short: as §2
ACHN = assay: Growth inhibition of human ACHN cells after 48 hrs by SRB assay; in short: as §2
[1] = tested on: Trypanosoma brucei brucei; assay: Antitrypanosomal activity against bloodstream form of Trypanosoma brucei brucei strain 90-13 assessed as inhibition of parasite growth at 1 ug/ml after 72 hrs by resazurin reduction test; conditions: strain 90-13, 72 h
In short: (§3)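 Trypanosoma brucei brucei 90-13 bloodstream forms, grown in HMI9 with 10% FCS at 37 °C under 5% CO2. Log-phase parasites were seeded at 10^5 cells/mL with or without inhibitor, with stocks prepared in DMSO. After 72 h, resazurin was added and fluorescence was read at 530/590 nm after a further 4 h. Percent growth inhibition was calculated versus drug-free parasites, with DMSO as control.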

HOP-92 = assay: Growth inhibition of human HOP92 cells after 48 hrs by SRB assay; in short: as §2
OVCAR-5 = assay: Growth inhibition of human OVCAR5 cells after 48 hrs by SRB assay; in short: as §2
LOX IMVI = assay: Growth inhibition of human LOXIMVI cells after 48 hrs by SRB assay; in short: as §2
HCT-116 = assay: Growth inhibition of human HCT116 cells after 48 hrs by SRB assay; in short: as §2
SF-295 = assay: Growth inhibition of human SF295 cells after 48 hrs by SRB assay; in short: as §2
U-251 = assay: Growth inhibition of human U251 cells after 48 hrs by SRB assay; in short: as §1
[2] = tested on: Trypanosoma brucei brucei; assay: Antitrypanosomal activity against bloodstream form of Trypanosoma brucei brucei strain 90-13 assessed as inhibition of parasite growth at 10 ug/ml after 72 hrs by resazurin reduction test; conditions: strain 90-13, 72 h; in short: as §3
NCI-H460 [3] = assay: Growth inhibition of human NCI-H460 cells after 48 hrs by SRB assay; in short: as §2
HOP-62 = assay: Growth inhibition of human HOP62 cells after 48 hrs by SRB assay; in short: as §2
HCC 2998 = assay: Growth inhibition of human HCC2998 cells after 48 hrs by SRB assay; in short: as §2
OVCAR-8 = assay: Growth inhibition of human OVCAR8 cells after 48 hrs by SRB assay; in short: as §2
786-0 [4] = assay: Growth inhibition of human 786-0 cells after 48 hrs by SRB assay; in short: as §2
UACC-257 = assay: Growth inhibition of human UACC257 cells after 48 hrs by SRB assay; in short: as §1
SR = assay: Growth inhibition of human SR cells after 48 hrs by SRB assay; in short: as §1
SNB-75 = assay: Growth inhibition of human SNB75 cells after 48 hrs by SRB assay; in short: as §2
SF-539 = assay: (§4) Growth inhibition of human SF539 cells after 48 hrs by SRB assay; in short: as §2
NCI/ADR-RES = assay: Growth inhibition of human NCI/ADR-RES cells after 48 hrs by SRB assay; in short: as §2
TK-10 = assay: Growth inhibition of human TK10 cells after 48 hrs by SRB assay; in short: as §1
A549 = assay: Growth inhibition of human A549/ATCC cells after 48 hrs by SRB assay; in short: as §2
M14 = assay: Growth inhibition of human M14 cells after 48 hrs by SRB assay; in short: as §2
RXF 393 = assay: Growth inhibition of human RXF393 cells after 48 hrs by SRB assay; in short: as §2
PC-3 = assay: Growth inhibition of human PC3 cells after 48 hrs by SRB assay; in short: as §2
KM12 = assay: Growth inhibition of human KM12 cells after 48 hrs by SRB assay; in short: as §2
786-0 [5] = assay: Growth inhibition of human 786-O cells after 48 hrs by SRB assay; in short: as §2
EKVX = assay: Growth inhibition of human EKVX cells after 48 hrs by SRB assay; in short: as §2
SNB- = assay: Growth inhibition of human SNB cells after 48 hrs by SRB assay; in short: as §2
MDA-MB-435 = assay: Growth inhibition of human MDA-MB-435 cells after 48 hrs by SRB assay; in short: as §2
Hs-578T = assay: Growth inhibition of human Hs 578T cells after 48 hrs by SRB assay; in short: as §2
RPMI18226 = assay: Growth inhibition of human […] cells after 48 hrs by SRB assay; in short: as §2
SK-MEL-5 = assay: Growth inhibition of human SK-MEL-5 cells after 48 hrs by SRB assay; in short: as §2
CAKI-1 = assay: Growth inhibition of human CAKI-1 cells after 48 hrs by SRB assay; in short: as §2
HOP69 = assay: Growth inhibition of human […] cells after 48 hrs by SRB assay; in short: as §2
OVCAR-3 = assay: Growth inhibition of human OVCAR3 cells after 48 hrs by SRB assay; in short: as §2
OVCAR-4 = assay: Growth inhibition of human OVCAR4 cells after 48 hrs by SRB assay; in short: as §2
NCI-H522 = assay: Growth inhibition of human NCI-H522 cells after 48 hrs by SRB assay; in short: as §2
CCRF-CEM = assay: Growth inhibition of human CCRF-CEM cells after 48 hrs by SRB assay; in short: as §2
NCI-H460 [6] = assay: Anticancer activity against human NCI-H460 cells assessed as cell growth at 100 uM after 48 hrs by SRB assay; conditions: NCI-H460, 48 h, read-out: Activity
In short: (§5)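 NCI one-dose primary screen on a three-line panel (breast MCF7, lung NCI-H460, CNS SF-268). Cells were inoculated and preincubated 24–48 h, then exposed to a single concentration of 10−4 M for 48 h. The endpoint was sulforhodamine B protein staining, and results are expressed as percent growth relative to untreated control cells. Negative values denote cytotoxicity.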

[7] = as §4; conditions: SF-539, 48 h; in short: as §2
SF-268 = assay: Anticancer activity against human SF268 cells assessed as cell growth at 100 uM after 48 hrs by SRB assay; conditions: SF-268, 48 h, read-out: Activity; in short: as §5
MCF7 = assay: Anticancer activity against human MCF7 cells assessed as cell growth at 100 uM after 48 hrs by SRB assay; conditions: MCF7, 48 h, read-out: Activity; in short: as §5

O=C(Nc1nc(-c2ccccc2)cs1)c1cc2ccccc2c(=O)s1
pGI50 (UO-31): inactive | pTGI (UO-31): inactive | pGI50 (Malme-3M): inactive | pTGI (Malme-3M): inactive | pGI50 (MOLT-4): inactive | pTGI (MOLT-4): inactive | pGI50 (NCI-H23): inactive | pTGI (NCI-H23): inactive | pGI50 (NCI-H322M): inactive | pTGI (NCI-H322M): inactive | pGI50 (UACC-62): inactive | pTGI (UACC-62): inactive | pGI50 (MDA-MB-231): inactive | pTGI (MDA-MB-231): inactive | pGI50 (BT-549): inactive | pTGI (BT-549): inactive | pGI50 (ACHN): inactive | pTGI (ACHN): inactive | inhibition at 1 µg/mL [1]: 44.2% | pGI50 (HOP-92): inactive | pTGI (HOP-92): inactive | pGI50 (OVCAR-5): inactive | pTGI (OVCAR-5): inactive | pGI50 (LOX IMVI): inactive | pTGI (LOX IMVI): inactive | pGI50 (HCT-116): inactive | pTGI (HCT-116): inactive | pGI50 (SF-295): inactive | pTGI (SF-295): inactive | pGI50 (U-251): inactive | pTGI (U-251): inactive | inhibition at 10 µg/mL [2]: 7.36% | pGI50 (NCI-H460 [3]): inactive | pTGI (NCI-H460 [3]): inactive | pGI50 (HOP-62): inactive | pTGI (HOP-62): inactive | pGI50 (HCC 2998): inactive | pTGI (HCC 2998): inactive | pGI50 (OVCAR-8): inactive | pTGI (OVCAR-8): inactive | pGI50 (786-0 [4]): inactive | pTGI (786-0 [4]): inactive | pGI50 (UACC-257): inactive | pTGI (UACC-257): inactive | pGI50 (SR): inactive | pTGI (SR): inactive | pGI50 (SNB-75): inactive | pTGI (SNB-75): inactive | pGI50 (SF-539): inactive | pTGI (SF-539): inactive | pGI50 (NCI/ADR-RES): inactive | pTGI (NCI/ADR-RES): inactive | pGI50 (TK-10): inactive | pTGI (TK-10): inactive | pGI50 (A549): inactive | pTGI (A549): inactive | pGI50 (M14): inactive | pTGI (M14): inactive | pGI50 (RXF 393): inactive | pTGI (RXF 393): inactive | pGI50 (PC-3): inactive | pTGI (PC-3): inactive | pGI50 (KM12): inactive | pTGI (KM12): inactive | pGI50 (786-0 [5]): inactive | pTGI (786-0 [5]): inactive | pGI50 (EKVX): inactive | pTGI (EKVX): inactive | pGI50 (SNB-): inactive | pTGI (SNB-): inactive | pGI50 (MDA-MB-435): inactive | pTGI (MDA-MB-435): inactive | pGI50 (Hs-578T): inactive | pTGI (Hs-578T): inactive | pGI50 (RPMI18226): inactive | pTGI (RPMI18226): inactive | pGI50 (SK-MEL-5): inactive | pTGI (SK-MEL-5): inactive | pGI50 (CAKI-1): inactive | pTGI (CAKI-1): inactive | pGI50 (HOP69): inactive | pTGI (HOP69): inactive | pGI50 (OVCAR-3): inactive | pTGI (OVCAR-3): inactive | pGI50 (OVCAR-4): inactive | pTGI (OVCAR-4): inactive | pGI50 (NCI-H522): inactive | pTGI (NCI-H522): inactive | pGI50 (CCRF-CEM): inactive | pTGI (CCRF-CEM): inactive

Cc1cc(NC(=O)c2cc3ccccc3c(=O)s2)no1
growth at 100 µM (NCI-H460 [6]): 31% | GI50 (SR): 0.339 µM | TGI (SR; read-out: pTGI (converted)): > 100 µM | GI50 [7]: 30.2 µM | TGI ([7]; read-out: pTGI (converted)): > 100 µM | growth at 100 µM (SF-268): 86% | growth at 100 µM (MCF7): 85%
